According to ChEMBL document CHEMBL3808379, “Isouronium and N-hydroxyguanidinium derivatives as Cell growth inhibitors: A comparative study” (Eur J Med Chem, 2016):

How the values were obtained:
[1] = Cell cycle arrest in human Kelly cells assessed as accumulation at G2/M phase at 50 uM after 24 hrs by propidium iodide staining-based flow cytometric analysis (reference value: 13.12 +/- 0.93%); format: functional
[2] = Cell cycle arrest in human Kelly cells assessed as accumulation at G2/M phase at 25 uM after 48 hrs by propidium iodide staining-based flow cytometric analysis (reference value: 13.68 +/- 0.74%); format: functional
[3] = Cell cycle arrest in human Kelly cells assessed as accumulation at S phase at 50 uM after 48 hrs by propidium iodide staining-based flow cytometric analysis (reference value: 19.05 +/- 2.11%); format: functional
[4] = Cell cycle arrest in human Kelly cells assessed as accumulation at pre-G1 phase at 50 uM after 72 hrs by propidium iodide staining-based flow cytometric analysis (reference value: 10.21 +/- 2.85%); format: functional
[5] = Cell cycle arrest in human Kelly cells assessed as accumulation at polyploid Gn phase at 50 uM after 24 hrs by propidium iodide staining-based flow cytometric analysis (reference value: 9.85 +/- 1.54%); format: functional
[6] = Cell cycle arrest in human Kelly cells assessed as accumulation at S phase at 25 uM after 72 hrs by propidium iodide staining-based flow cytometric analysis (reference value: 16.29 +/- 0.81%); format: functional
[7] = Cytotoxicity against human HL60 cells assessed as cell viability reduction incubated for 72 hrs by alamar blue assay; format: functional, cell-based; conditions: HL-60, 72 h
Outline: (§1)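 HL-60 cells in log phase, 40,000 per well, were treated in triplicate with compound at 10–100 µM (final, 1:100 from ddH2O stocks) or 1% ddH2O vehicle for 72 h at 37 °C. AlamarBlue was then added for 4.5 h in the dark and fluorescence read at ex 544/em 590 nm. Viability is blank-subtracted and expressed as % of vehicle. IC50 comes from a sigmoidal fit; ≥3 independent experiments.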

[8] = Cytotoxicity against human Kelly cells assessed as cell viability reduction incubated for 72 hrs by alamar blue assay; format: functional, cell-based
Outline: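 Kelly cells, 6000 per well, were allowed to attach for 24 h, then treated in triplicate at 0.1–100 µM final or with ddH2O vehicle for 72 h at 37 °C. AlamarBlue was added for 4.5 h in the dark and fluorescence read at ex 544/em 590 nm. Blank-subtracted % of vehicle; IC50 from a sigmoidal dose-response fit; ≥3 independent experiments.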

[9] = Cell cycle arrest in human Kelly cells assessed as accumulation at G2/M phase at 50 uM after 72 hrs by propidium iodide staining-based flow cytometric analysis (reference value: 13.84 +/- 0.76%); format: functional
[10] = Cell cycle arrest in human Kelly cells assessed as accumulation at polyploid Gn phase at 50 uM after 72 hrs by propidium iodide staining-based flow cytometric analysis (reference value: 13.07 +/- 0.25%); format: functional
[11] = Cell cycle arrest in human Kelly cells assessed as accumulation at G2/M phase at 25 uM after 24 hrs by propidium iodide staining-based flow cytometric analysis (reference value: 13.12 +/- 0.93%); format: functional
[12] = Cell cycle arrest in human Kelly cells assessed as accumulation at G0/G1 phase at 50 uM after 24 hrs by propidium iodide staining-based flow cytometric analysis (reference value: 52.37 +/- 1.44%); format: functional
[13] = Cell cycle arrest in human Kelly cells assessed as accumulation at G0/G1 phase at 25 uM after 72 hrs by propidium iodide staining-based flow cytometric analysis (reference value: 46.82 +/- 1.46%); format: functional
[14] = Cell cycle arrest in human Kelly cells assessed as accumulation at G2/M phase at 50 uM after 48 hrs by propidium iodide staining-based flow cytometric analysis (reference value: 13.68 +/- 0.74%); format: functional
[15] = Cell cycle arrest in human Kelly cells assessed as accumulation at S phase at 50 uM after 72 hrs by propidium iodide staining-based flow cytometric analysis (reference value: 16.29 +/- 0.81%); format: functional
[16] = Cell cycle arrest in human Kelly cells assessed as accumulation at S phase at 25 uM after 24 hrs by propidium iodide staining-based flow cytometric analysis (reference value: 18.67 +/- 1.9%); format: functional
[17] = Cell cycle arrest in human Kelly cells assessed as accumulation at pre-G1 phase at 50 uM after 48 hrs by propidium iodide staining-based flow cytometric analysis (reference value: 5.88 +/- 1.13%); format: functional
[18] = Cell cycle arrest in human Kelly cells assessed as accumulation at polyploid Gn phase at 50 uM after 48 hrs by propidium iodide staining-based flow cytometric analysis (reference value: 8.97 +/- 1.27%); format: functional
[19] = Cell cycle arrest in human Kelly cells assessed as accumulation at pre-G1 phase at 25 uM after 48 hrs by propidium iodide staining-based flow cytometric analysis (reference value: 5.88 +/- 1.13%); format: functional
[20] = Cell cycle arrest in human Kelly cells assessed as accumulation at G2/M phase at 25 uM after 72 hrs by propidium iodide staining-based flow cytometric analysis (reference value: 13.84 +/- 0.76%); format: functional
[21] = Binding affinity to salmon sperm DNA assessed as increase in thermal melting temperature by spectrophotometric analysis; conditions: Salmonidae
[22] = Cell cycle arrest in human Kelly cells assessed as accumulation at G0/G1 phase at 50 uM after 48 hrs by propidium iodide staining-based flow cytometric analysis (reference value: 52.54 +/- 2.32%); format: functional
[23] = Cell cycle arrest in human Kelly cells assessed as accumulation at G0/G1 phase at 50 uM after 72 hrs by propidium iodide staining-based flow cytometric analysis (reference value: 46.82 +/- 1.46%); format: functional
[24] = Cell cycle arrest in human Kelly cells assessed as accumulation at pre-G1 phase at 25 uM after 24 hrs by propidium iodide staining-based flow cytometric analysis (reference value: 6.12 +/- 0.95%); format: functional
[25] = Cell cycle arrest in human Kelly cells assessed as accumulation at S phase at 50 uM after 24 hrs by propidium iodide staining-based flow cytometric analysis (reference value: 18.67 +/- 1.9%); format: functional
[26] = Cell cycle arrest in human Kelly cells assessed as accumulation at G0/G1 phase at 25 uM after 24 hrs by propidium iodide staining-based flow cytometric analysis (reference value: 52.37 +/- 1.44%); format: functional
[27] = Cell cycle arrest in human Kelly cells assessed as accumulation at polyploid Gn phase at 25 uM after 48 hrs by propidium iodide staining-based flow cytometric analysis (reference value: 8.97 +/- 1.27%); format: functional
[28] = Cell cycle arrest in human Kelly cells assessed as accumulation at S phase at 25 uM after 48 hrs by propidium iodide staining-based flow cytometric analysis (reference value: 19.05 +/- 2.11%); format: functional
[29] = Cell cycle arrest in human Kelly cells assessed as accumulation at pre-G1 phase at 25 uM after 72 hrs by propidium iodide staining-based flow cytometric analysis (reference value: 10.21 +/- 2.85%); format: functional
[30] = Cell cycle arrest in human Kelly cells assessed as accumulation at polyploid Gn phase at 25 uM after 24 hrs by propidium iodide staining-based flow cytometric analysis (reference value: 9.85 +/- 1.54%); format: functional
[31] = Cell cycle arrest in human Kelly cells assessed as accumulation at pre-G1 phase at 50 uM after 24 hrs by propidium iodide staining-based flow cytometric analysis (reference value: 6.12 +/- 0.95%); format: functional
[32] = Cell cycle arrest in human Kelly cells assessed as accumulation at G0/G1 phase at 25 uM after 48 hrs by propidium iodide staining-based flow cytometric analysis (reference value: 52.54 +/- 2.32%); format: functional
[33] = Cell cycle arrest in human Kelly cells assessed as accumulation at polyploid Gn phase at 25 uM after 72 hrs by propidium iodide staining-based flow cytometric analysis (reference value: 13.07 +/- 0.25%); format: functional
[34] = test system: N=C(N)Oc1ccc(Sc2ccc(O)cc2)cc1; assay: Inhibition of bovine brain tubulin polymerization assessed as rate of tubulin polymerization at 1 mM mesured at 30 s intervals for 60 mins by spectrophotometric analysis (reference value: 3.647 mOD/min); conditions: Bos taurus
[35] = Dissociation constant, pKa of the compound; format: physicochemical
[36] = Cell cycle arrest in human HL60 cells assessed as accumulation at G0/G1 phase at 50 uM after 24 hrs by propidium iodide staining-based flow cytometric analysis (reference value: 56.05 +/- 1.4%); format: functional; conditions: HL-60
[37] = Cell cycle arrest in human HL60 cells assessed as accumulation at S phase at 50 uM after 48 hrs by propidium iodide staining-based flow cytometric analysis (reference value: 24.29 +/- 1.37%); format: functional; conditions: HL-60
[38] = Cell cycle arrest in human HL60 cells assessed as accumulation at G0/G1 phase at 50 uM after 72 hrs by propidium iodide staining-based flow cytometric analysis (reference value: 59.5 +/- 1.5%); format: functional; conditions: HL-60
[39] = Cell cycle arrest in human HL60 cells assessed as accumulation at polyploid Gn phase at 50 uM after 48 hrs by propidium iodide staining-based flow cytometric analysis (reference value: 3.02 +/- 0.56%); format: functional; conditions: HL-60
[40] = Cell cycle arrest in human HL60 cells assessed as accumulation at G2/M phase at 50 uM after 48 hrs by propidium iodide staining-based flow cytometric analysis (reference value: 11.35 +/- 1.05%); format: functional; conditions: HL-60
[41] = Cytotoxicity against human HL60 cells assessed as cell viability reduction at 100 uM incubated for 72 hrs by alamar blue assay; format: functional; conditions: HL-60, 72 h; outline: as §1
[42] = Cell cycle arrest in human HL60 cells assessed as accumulation at polyploid Gn phase at 50 uM after 72 hrs by propidium iodide staining-based flow cytometric analysis (reference value: 3.43 +/- 0.48%); format: functional; conditions: HL-60
[43] = Cell cycle arrest in human HL60 cells assessed as accumulation at G2/M phase at 50 uM after 24 hrs by propidium iodide staining-based flow cytometric analysis (reference value: 16.73 +/- 0.59%); format: functional; conditions: HL-60
[44] = Cell cycle arrest in human HL60 cells assessed as accumulation at G0/G1 phase at 50 uM after 48 hrs by propidium iodide staining-based flow cytometric analysis (reference value: 58.77 +/- 2.33%); format: functional; conditions: HL-60
[45] = Cell cycle arrest in human HL60 cells assessed as accumulation at S phase at 50 uM after 72 hrs by propidium iodide staining-based flow cytometric analysis (reference value: 23.58 +/- 1.38%); format: functional; conditions: HL-60
[46] = Cell cycle arrest in human HL60 cells assessed as accumulation at pre-G1 phase at 50 uM after 48 hrs by propidium iodide staining-based flow cytometric analysis (reference value: 1.41 +/- 0.32%); format: functional; conditions: HL-60
[47] = Cell cycle arrest in human HL60 cells assessed as accumulation at S phase at 50 uM after 24 hrs by propidium iodide staining-based flow cytometric analysis (reference value: 24.46 +/- 1.15%); format: functional; conditions: HL-60
[48] = Cell cycle arrest in human HL60 cells assessed as accumulation at pre-G1 phase at 50 uM after 24 hrs by propidium iodide staining-based flow cytometric analysis (reference value: 0.81 +/- 0.11%); format: functional; conditions: HL-60
[49] = Cell cycle arrest in human HL60 cells assessed as accumulation at pre-G1 phase at 50 uM after 72 hrs by propidium iodide staining-based flow cytometric analysis (reference value: 2.21 +/- 0.57%); format: functional; conditions: HL-60
[50] = Cell cycle arrest in human HL60 cells assessed as accumulation at polyploid Gn phase at 50 uM after 24 hrs by propidium iodide staining-based flow cytometric analysis (reference value: 2.96 +/- 0.79%); format: functional; conditions: HL-60
[51] = Cell cycle arrest in human HL60 cells assessed as accumulation at G2/M phase at 50 uM after 72 hrs by propidium iodide staining-based flow cytometric analysis (reference value: 10.53 +/- 0.81%); format: functional; conditions: HL-60

Work on N=C(N)Oc1ccc(Oc2ccc(O)cc2)cc1 yielded an Activity [1] of 8.23%, an Activity [2] of 7.65% and an Activity [3] of 11.7%. The Activity [4] was 49.5%, the Activity [5] was 7.77% and the Activity [6] was 16.4%. The IC50 [7] was 36.9 µM, the IC50 [8] was 17.3 µM and the Activity [9] was 2.44%. For the same molecule, the Activity [10] was 2.69%, the Activity [11] was 11.3% and the Activity [12] was 42.1%. It also gave an Activity [13] of 26.2%, an Activity [14] of 3.5% and an Activity [15] of 17.3%. It also gave an Activity [16] of 25.6%, an Activity [17] of 50.7% and an Activity [18] of 4.19%. The Activity [19] was 38%, the Activity [20] was 5.04% and the ΔTm [21] was 4 °C. For the same molecule, the Activity [22] was 25.2%, the Activity [23] was 29% and the Activity [24] was 20.4%. The Activity [25] was 16%, the Activity [26] was 31.2% and the Activity [27] was 6.91%. It also gave an Activity [28] of 27.5%, an Activity [29] of 48.4% and an Activity [30] of 13.5%. The Activity [31] was 24.3%, the Activity [32] was 22.2% and the Activity [33] was 4.09%.

Molecule “Tubulin (Bos taurus) (from UniProt Q6B856+Q862L2+Q862F3)” has a Vmax [34] of 2.63 mOD/minute.

With N=C(N)Oc1ccccc1 the pKa [35] was 8.29.

N=C(N)Oc1ccc(NC(=O)c2ccc(OC(=N)N)cc2)cc1 gave an IC50 [7] of over 100 µM, an IC50 [8] of over 100 µM and a ΔTm [21] of 2 °C.

With N=C(N)Oc1ccc(Sc2ccc(OC(=N)N)cc2)cc1 the Activity [36] was 52%, the IC50 [7] was 57.4 µM and the IC50 [8] was 28.7 µM. It also gave an Activity [37] of 21.9%, an Activity [38] of 35.5% and an Activity [39] of 8.42%. It also gave an Activity [40] of 29.1%, an inhibition at 100 µM [41] of 95.8% and a ΔTm [21] of 6 °C. It also gave an Activity [42] of 22%, an Activity [43] of 18.1% and an Activity [44] of 38.3%. For the same molecule, the Activity [45] was 15.6%, the Activity [46] was 2.25% and the Activity [47] was 26.9%. The Activity [48] was 1.46%, the Activity [49] was 4.87% and the Activity [50] was 3.11%. The Activity [51] was 21.9%.

Work on c1ccc(NC2=NCCN2)cc1 yielded a pKa [35] of 9.16.

Molecule N=C(N)Oc1ccc(Cc2ccc(OC(=N)N)cc2)cc1 has an IC50 [7] of over 100 µM and a ΔTm [21] of 4 °C.

N=C(N)Nc1ccccc1 [PHENYLGUANIDINE] showed a pKa [35] of 10.9.

For N=C(N)Oc1ccc(Cc2ccc(O)cc2)cc1, the IC50 [7] was over 100 µM and the ΔTm [21] was 2 °C.
